Screening data from PubChem BioAssay.
RGS4 block: inhibitors of human RGS4. 310,000 compounds, 0.45% hits. B-score at 10 µM. AID 463165. HEK293 M3R/RGS4 inducible, Fluo-4 calcium flux; hits give high values; triggered by carbachol at its EC20. P49798;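 active means B-score, a plate-corrected calcium signal, over three deviations above library mean, with baseline fluorescence within five deviations of library mean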;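 further: RGS4 expression induced by doxycycline in cells with stable M3 receptor; B-score is computed from the integrated fluorescence ratio over baseline after carbachol; higher B-score means a larger calcium signal and so more RGS4 inhibition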
Target sequence (P49798 whole entry, looked up): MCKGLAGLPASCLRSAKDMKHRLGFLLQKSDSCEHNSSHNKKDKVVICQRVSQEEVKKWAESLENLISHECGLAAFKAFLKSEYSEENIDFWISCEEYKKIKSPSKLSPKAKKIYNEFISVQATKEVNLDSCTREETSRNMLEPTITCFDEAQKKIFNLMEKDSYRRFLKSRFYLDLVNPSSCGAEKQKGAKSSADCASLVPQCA
MrgX1 allo act: human MrgX1 positive allosteric modulation, primary screen; MrgX1-HEK293, Fluo-4 calcium flux, FDSS; hits give high values; B-score at 10 µM; 310,000 compounds, 0.63% hits; AID 588675;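 active means plate-corrected calcium response at least 3 library SD above typical, normal starting fluorescence, not activating the receptor alone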;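 further: compound read alongside a low EC10 to EC30 dose of BAM8-22 agonist; peak minus trough fluorescence over baseline measured at the second addition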
Target sequence (Q96LB2 whole entry, looked up): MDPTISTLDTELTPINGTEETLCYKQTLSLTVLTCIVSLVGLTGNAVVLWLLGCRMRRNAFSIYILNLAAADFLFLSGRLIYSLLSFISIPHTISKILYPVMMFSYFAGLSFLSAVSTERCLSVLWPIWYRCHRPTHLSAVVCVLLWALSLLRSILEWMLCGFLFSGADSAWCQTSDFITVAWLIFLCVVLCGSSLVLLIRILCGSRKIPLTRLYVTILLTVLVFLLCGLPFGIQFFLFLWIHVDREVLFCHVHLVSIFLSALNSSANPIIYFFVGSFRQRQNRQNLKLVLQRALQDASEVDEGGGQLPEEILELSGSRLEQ
Hep lipid drop: modulators of hepatic lipid droplet formation; AML12 mouse hepatocytes, oleate lipid droplets, BODIPY imaging; inhibition, % at 6.5 µM; 240,000 compounds, 0.4% hits; AID 1656;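 active means lipid droplet intensity inhibited by at least 50%, with more than 500 cells counted; inconclusive means wells with under 300 cells, treated as cytotoxic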
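Material – mouse AML12 hepatocyte cell line, fixed after treatment · Compound dosing – one dose, 6.5 µM compound · Times – compound with oleate, overnight · Measured by – Image-based BODIPY and DAPI two-channel analysis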
MrgX1 ag: agonists of human MrgX1 receptor. Q96LB2. MrgX1-HEK293 cells, Fluo-4 calcium fluorescence, agonist mode; hits give high values. B-score at 10 µM. 310,000 compounds, 0.44% hits. AID 588627;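 active means calcium response B-score plate-corrected fluorescence ratio at least 3 library SD, with starting fluorescence B-score inside 5 SD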
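Test system: HEK293 cells stably expressing human MrgX1 receptor; amount: 15,000 cells per well; doses: compound delivered in addition one of three; times: overnight plating before 1 h dye loading; detection: Fluo-4 NW calcium-flux fluorescence, kinetic read; read-out basis: B-scored fluorescence response ratio; controls: positive and negative controls per plate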
RGS4 act: potentiators or activators of RGS4; HEK293 M3R/inducible RGS4, carbachol calcium flux Fluo4; hits give low values; B-score at 10 µM; 310,000 compounds, 0.92% hits;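 active means B-score of the integrated calcium signal more than 4 SD below the library mean, with starting fluorescence not abnormally high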;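 further: negative B-score means reduced calcium response which marks RGS4 activation or potentiation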
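Assay system: Inducible-RGS4 HEK293 cells carrying M3 receptor | Schedule: Compound preincubation 20 min at room temperature before agonist | Signal: Kinetic calcium fluorescence imaging with Fluo4-AM dye, 2 µM | Read-out basis: B score from integrated fluorescence ratio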
MrgX1 antag: antagonists of human MrgX1 receptor | MRGX1-HEK293 calcium flux, Fluo-4, BAM8-22 antagonism; hits give low values | B-score at 10 µM | 310,000 compounds, 1.3% hits | AID 588676;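 active means calcium-response B-score plate-corrected more than 3 library SD below zero, starting fluorescence within 5 deviations, no agonist response on first addition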;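 further: peak minus trough fluorescence over baseline after final BAM8-22 challenge near maximal dose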
MrgX1 ant reconf: confirmation of human MrgX1 receptor antagonists | shares compounds with MrgX1 antag | MrgX1-HEK293, BAM8-22 calcium flux, Fluo-4; hits give low values | remaining BAM8-22 calcium response % of control (hits give low values), % at 10 µM | 2,300 compounds, 19% hits | AID 602420;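 active means remaining agonist calcium response no higher than 100% minus 3 SD of agonist-only control wells, with starting fluorescence near control levels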;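 further: agonist BAM8-22 given at a near maximal EC90 to ECmax level; peak minus minimum fluorescence divided by baseline after agonist addition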
HEK293 Ca flux: activity in parental HEK293 cells lacking MrgX1. Fluo-4 calcium fluorescence, FDSS. fluorescence ratio F(max-min)/F0 at 10 µM. shares compounds with MrgX1 antag. 4,000 compounds, 2% hits;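 active means duplicate-averaged calcium fluorescence ratio at least three times the standard deviation of buffer wells, a nonspecific response in parental cells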
HEK293 Ca counter: counter-screen for MrgX1 allosteric activators: effect in parental HEK293 cells; fluorescence ratio F(max-min)/F0 at 10 µM; shares compounds with MrgX1 antag; 4,000 compounds, 0.4% hits; parental HEK293 calcium flux, Fluo-4 fluorescence ratio; hits give high values; AID 624114;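 active means calcium fluorescence ratio, averaged over duplicates, at least 3 SD of the buffer-well ratio, meaning a nonspecific response in receptor-free cells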;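 further: untransfected parental HEK293 lacking MrgX1 used as counterscreen for MrgX1 allosteric activators; fluorescence change taken during the second addition on a kinetic imager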
HEK293 Ca cntr2: activity in parental HEK293 cells lacking MrgX1 receptor | shares compounds with MrgX1 antag | Fluo-4 calcium fluorescence (FDSS); hits give high values | fluorescence ratio F(max-min)/F0 at 10 µM | 4,000 compounds, 8.7% hits;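 active means calcium fluorescence ratio at least three times the spread of buffer wells, meaning a non-specific response in parental cells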
A number is an active result; . = inactive; ? = inconclusive; / = not tested or not shown. In the library only some 3.8% were active in any assay of this set; here they are far more common.

SMILES	RGS4 block	MrgX1 allo act	Hep lipid drop	MrgX1 ag	RGS4 act	MrgX1 antag	MrgX1 ant reconf	HEK293 Ca flux	HEK293 Ca counter	HEK293 Ca cntr2
Cc1cc(C)cc(NC(=O)c2cc(S(=O)(=O)N3CCCC3)cn2C)c1	.	.	.	.	.	-6.9	.	.	.	.
CC(C)CC(c1nnnn1CC1CCCO1)N1CCN(Cc2ccc3c(c2)OCO3)CC1 (stereo not drawn)	.	.	.	.	.	-5	.	.	.	.
O=S(=O)(NC1CCCCC1N1CCN(c2ccccc2F)CC1)c1ccc(Cl)cc1 (stereo not drawn)	.	.	.	.	.	-9.6	.	.	.	.
COc1ccc(/C=C/c2nc3cc(-c4ccccc4)ccc3o2)cc1O	.	.	.	.	.	-4.5	.	.	.	.
COc1ccc2c(c1)CCc1c(C(=O)N(C)c3ccccc3)noc1-2	.	.	.	.	.	.	/	/	/	/
Nc1ncc2c(n1)-c1ccccc1CC2	.	.	.	.	.	-4.8	.	.	.	.
Cc1cc(SCC(=O)Nc2cccc(S(N)(=O)=O)c2)c(C)cc1Br	.	.	.	.	.	-9.8	.	.	.	.
CSc1nc(-c2ccccc2)nn1C(=O)c1ccccc1	.	.	/	.	.	.	/	/	/	/
Cc1nnnn1-c1ccc(CC(=O)O)cc1	.	.	.	.	.	-7.1	.	.	.	.
COc1ccc(-c2noc(CN(C(=O)c3cccs3)C(C)C)n2)cc1	.	.	/	.	.	-4.83	.	.	.	.
COCCn1nnnc1C(c1ccc(C(F)(F)F)cc1)N1CCOCC1 (stereo not drawn)	.	.	/	.	.	-5.56	.	.	.	.
CCC(C)(C(=O)NC1CCCC1)N(C(=O)c1ccccn1)c1ccccc1 (stereo not drawn)	.	.	/	.	.	-7.97	.	.	.	.
O=C(NCc1ccco1)c1cc(-c2ccccc2)c(N2CCOCC2)s1	.	.	/	.	.	.	/	/	/	/
CCn1c(SCC(=O)N2CCCCC2C)nnc1-c1ccco1 (stereo not drawn)	.	.	.	.	.	.	/	/	/	/
CN1CCN(c2ccc(-c3ccnn3C(=O)Nc3ccccc3)cc2)CC1	.	.	.	.	.	-10.3	.	.	.	.
O=C(Nc1nnc(SCC(=O)N2CCCC2)s1)C1CC(=O)N(c2ccc(F)cc2)C1 (stereo not drawn)	.	.	.	.	.	.	/	/	/	/
CCOC(=O)c1cc(-c2ccccc2)n(Cc2cc(CC)no2)n1	.	.	/	.	.	-5.51	.	.	.	.
CCC(=O)Nc1c(C(=O)N2CCN(c3ccccn3)CC2)cnn1-c1ccc(C)cc1	.	.	.	.	.	-7.5	.	.	.	.
CC(=O)NCCc1c[nH]c2ccc(O)cc12	.	.	/	.	.	-5.1	.	.	.	.
O=C(/C=C/c1ccccc1O)c1ccco1	.	.	.	.	.	.	/	/	/	/
O=C(OCc1nnc(-c2ccccc2)o1)C1CC(=O)N(Cc2ccco2)C1 (stereo not drawn)	.	.	.	.	.	-5.04	.	.	.	.
